# Bioassay records: PubChem, several laboratories
# APP 5'UTR act: activators of APP 5'UTR luciferase reporter, primary screen, SH-SY5Y cells; 1% of 190,000 active; SH-SY5Y APP 5'UTR luciferase reporter, luminescence; zero percent = DMSO vehicle wells; AID 1276, 2008; activation, % at 2 µM;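 active = activation above a set limit, based on mean plus 3 SD of controls, cut at about 140% in these data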
# STAT1 blocker: STAT1 signaling inhibitors, primary screen, cell-based, HTS, luciferase reporter; NIH 3T3 STAT1-luciferase reporter, IFN-gamma, luminescence; inhibition, % at 5.5 µM; 0.35% of 200,000 active;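 active = inhibition above a set limit, the mean inhibition across all tested compounds plus 3 SD, cut at about 34% in these data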;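 also: 0% = IFN-gamma with DMSO and 100% = IFN-gamma with 300 µM nifuroxazide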
# STAT1 act: STAT1 signaling activators, primary screen, cell-based, HTS, luciferase reporter; NIH 3T3 STAT1-luciferase reporter, IFN-gamma, luminescence; 100% = IFN-gamma alone, no compound; activation (% of control), % at 5.5 µM; 2.6% of 200,000 active; AID 932, 2007;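 active = activation above the screen-wide mean activation plus 3 SD, cut at about 130% in these data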;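 also: raw ratio to IFN-gamma control signal so 100% means no change and 0% no light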
# STAT3 activator: IL-6 driven STAT3 reporter potentiators, primary screen, U3A cells, luciferase, luminescence, MLSCN library | IL-6 STAT3-luciferase reporter; 100% = signal with IL-6 EC80 alone | activation (% of control), % at 5.6 µM | 0.91% of 190,000 active | AID 871, 2007;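 active = activation above the screen-wide mean of compound activation plus 3 SD, cut at about 130% in these data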;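 also: 0% = background luminescence of wells with medium and substrate only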
#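 System – human U3A cells carrying STAT3-luciferase construct · Probe or stimulus – Interleukin-6, 33 ng/mL · Schedule – compound 1 h, then IL-6 6 h at 37 °C · Signal – luminescence from STAT3-driven luciferase reporter · Evaluation – percent of IL-6-only median luminescence · Benchmarks – IL-6-only high control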
# NF-kB neuron act: activators of NF-kB expression in neurons, primary screen, cell-based, HTS | human neuronal cells, NF-kB reporter expression; active compounds read high | fold change at 12.5 µM | 1.6% of 190,000 active | AID 1239, 2008; in the data active = fold change above about 3.3
# STAT3 blocker: IL-6 driven STAT3 reporter inhibitors, primary screen, U3A cells, luciferase, luminescence, MLSCN library; AID 862, 2007; 0.89% of 190,000 active; inhibition, % at 5.5 µM; IL-6 STAT3-luciferase reporter; host cell line lacks STAT1;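 active = inhibition above the mean inhibition across all screened compounds plus 3 SD, cut at about 44% in these data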;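 also: 0% = DMSO only wells and 100% = 100 µM nifuroxazide control wells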
# * marks the source's active call; other numbers are inactive results; . = no result given. Rows were chosen to be rich in hits. Some 5.1% of all compounds tested hit in one or more screens of this group.
SMILES,APP 5'UTR act,STAT1 blocker,STAT1 act,STAT3 activator,NF-kB neuron act,STAT3 blocker
O=C(O)/C=C/C(=O)Nc1ccccc1-c1ccccc1NC(=O)/C=C/C(=O)O,.,1,99,104,0.98,-4
NS(=O)(=O)c1ccc(CCNC(=O)Cc2ccccc2[N+](=O)[O-])cc1,-10,6,94,133*,0.91,-30
CC(C)(C)OC(=O)CC[C@@H](C(=O)N1CCN(C(=O)OC(C)(C)C)CC1)n1cc(C(CO)NC(=O)OC(C)(C)C)nn1 (some centres not stated),3,0,101,.,1,.
COc1ccc(-c2ccc(-c3nnn(CC(C)=O)n3)cc2)cc1,87,-36,133*,95,2.2,11
COc1ccc(C(=S)Nc2ccc(N(C)C)cc2)cc1,170*,-30,128,95,5.4*,11
COc1cccc(NC(=O)c2ccc(CN3CCOCC3)cc2)c1,69,-34,131*,96,2,5
CC(C)Cc1ccc(/C=C/C(=O)N2CCOCC2)cc1,101,-49,146*,111,3.8*,-7
CCOc1ccc(-c2[nH]ncc2-c2ccc(OC)c(OC)c2)c(O)c1,-70,3,97,87,0.75,19
CCOC(=O)c1sc2nc(N3CCOCC3)c3c(c2c1N)CC(C(C)C)OC3 (configuration not stated),-11,-1,100,81,1.2,31
CCCSc1nc2cc(C)c(C)cc2n1CC(C)O (configuration not stated),33,-10,108,101,1,7
Cc1ccc(/C=N/n2cc(-c3ccccc3)[nH]c2=S)s1,23,-34,129*,115,1.6,-7
O/C(=C\c1nc2ccccc2nc1/C=C(\O)c1ccccc1)c1ccccc1,83,-39,134*,145*,1.2,-39
O=C(O)CCC(=O)Nc1ccc(C(=O)OCC(=O)c2ccc(Cl)cc2Cl)cc1,21,-7,104,103,1.1,-1
O=C(Nc1ccccn1)c1sc2cccc(F)c2c1Cl,179*,15,84,72,5.7*,35
COc1ccc(C2C(C(C)=O)=C(O)C(=O)N2c2ccc(Br)cn2)cc1 (configuration not stated),43,-9,108,134*,1.3,-36
COc1ccc(-n2c(C)cc(/C=N/Nc3nnc(C)n3N)c2C)cc1,4,-34,131*,114,0.87,-12
COc1cc2c(cc1OC)C1(CCCC1)CNC2c1cccc([N+](=O)[O-])c1 (configuration not stated),-7,3,97,92,1.1,19
CC(C)c1ccc2oc(-c3ccc(NC(=O)c4ncn[nH]4)cc3)nc2c1,70,-35,136*,93,1.3,12
c1ccc(-c2cnnc(N3CCCCC3)n2)cc1,113,-46,142*,108,1.1,-2
CCN(Cc1ccccc1)c1ccc(/C=N/N2CCOCC2)cc1,-14,-14,113,107,1.6,-6
O=C(NNC(=S)Nc1ccccc1)c1cccs1,66,-32,130*,104,2.5,-6
Cc1c(C#N)c(NC(=O)CCl)n(Cc2ccc(F)cc2)c1C,12,34*,68,76,0.22,32
O=C(O)C(=O)Cc1c[nH]c2ccccc12,3,10,91,133*,1.2,-23
CN(C)CCNC(=O)c1sc2cccc(F)c2c1Cl,-18,-4,103,95,1.3,13
COc1cccc(C(=O)/C=C/Nc2ccc(S(=O)(=O)Nc3cnc4ccccc4n3)cc2)c1,18,-41,137*,112,1,-10
SMILES,APP 5'UTR act,STAT1 blocker,STAT1 act,STAT3 activator,NF-kB neuron act,STAT3 blocker
CC(/C=C/c1ccccc1)=N\NC(=O)c1cc(C)[nH]n1,5,0,98,90,1.4,21
CCn1nc(C)c(CNC(=O)Nc2ccccc2C(=O)OC)c1C,6,10,91,97,0.96,6
N/C(=N\OC(=O)CCc1ccccc1)c1ccccc1Cl,33,-44,141*,99,1.2,10
COc1ccc(C(=O)/C=C/Nc2ccc([N+](=O)[O-])cc2)cc1,29,-36,132*,95,1.2,9
CCC(CC)C(=O)NCCc1cc2ccc(C)cc2[nH]c1=O,5,-8,108,100,1.1,5
Cc1nnnn1CC(=O)Nc1cccc([N+](=O)[O-])c1,-2,-2,98,108,1.2,-4
c1ccc2oc(SCc3cn4ccccc4n3)nc2c1,125,-33,131*,93,3.4*,12
COc1ccc(C(C)(C)C)cc1NC(=O)CNc1cccc2ccccc12,-3,3,97,136*,0.93,-40
O=C(NC1CCCCC1)C(c1ccc(Cl)cc1)N(C(=O)c1ccccn1)c1cccnc1 (configuration not stated),-5,1,99,100,0.99,6
CN1CCN(CC(=O)N2c3ccccc3C(C)(c3ccccc3)CC2(C)C)CC1 (configuration not stated),11,7,93,93,6*,11
Cc1ccc(/C(O)=C2\C(=O)C(=O)N(Cc3cccnc3)C2c2ccccc2[N+](=O)[O-])cc1 (configuration not stated),-11,-18,116,133*,1.2,-34
Cc1cc(C(=O)NCCC2=CCCCC2)ccc1[N+](=O)[O-],57,-38,133*,99,3,4
COc1ccc(/C(O)=C2/C(=O)C(=O)N(c3ncccn3)C2c2ccc(C(C)(C)C)cc2)cc1 (configuration not stated),9,-8,107,99,1.3,3
COc1cc(O)sc1C=Nc1ccc(Cl)cc1,34,-35,132*,119,2,-20
C/C(CCc1ccc2c(c1)OCO2)=N\N=C1\NC(=O)CC(C(=O)Nc2ccccc2F)S1 (configuration not stated),-6,4,96,88,1.2,23
O=C(Nc1ccccc1)N1CCOCC1,11,1,99,93,0.97,10
COc1ccc(OCCn2c(=O)sc3ccccc32)cc1,57,-42,137*,98,1.8,9
CCc1c(C(=O)Nc2ccc(OC)cc2)[nH]c(C)c1C(C)=O,16,-5,105,122,1.1,-23
CC(NC(=O)c1ccccc1)c1ccc(Br)cc1 (configuration not stated),-1,11,89,94,0.99,18
CC1SC2(NC1=O)C1CC3CC(C1)CC2C3 (configuration not stated),3,-3,103,93,1.1,13
Cc1cccc(NC(=O)c2cnc3ccccn3c2=O)c1,113,-21,117,74,2.2,32
CSc1ncccc1C(=O)Nc1ccc(S(=O)(=O)NC2=NCCCCC2)cc1,-7,2,98,98,1.5,5
